Sampled rows, rich in hits. Any-hit rate of the full collection: about 2.5%.
RORA act = RORA (human) activation; P35398; CHO-K1 Gal4-RORA LBD luciferase reporter, luminescence; percent increase over mock-subtracted basal signal; activation, % at 10 µM; 65,000 tested, 1.5% active; AID 560;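 active = activation above the mean of all tested compounds plus 3 SD, cut at about 49% in these data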
MT1-MMP txn act = activates MT1-MMP transcription | HT1080 MT1-MMP promoter luciferase reporter, luminescence, overnight; hits give high values | activation factor at 10 µM | 86,000 tested, 0.16% active;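 active = activation factor of at least 2 for MT1-MMP transcription at 10 µM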
ROCK2 inh = ROCK2 (human) kinase inhibition; O75116; purified ROCK2, Kinase-Glo ATP depletion luminescence; inhibition, % at 6 µM; 60,000 tested, 0.35% active;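 active = inhibition above the screen-wide mean inhibition plus 3 SD, cut at about 18% in these data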
JNK3 inh = blocks human JNK3 kinase activity; P53779; purified JNK3 kinase activity, HTS; inhibition, % at 8 µM; 60,000 tested, 0.61% active; AID 746; in the data active = inhibition above about 17%
SF1 activator = SF-1 (human) activation; Q13285; CHO-K1 Gal4-SF-1 LBD luciferase reporter; % increase over DMSO SF-1-specific signal; activation, % at 10 µM; 65,000 tested, 1.9% active; AID 522;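 active = activation above the mean activation of all tested compounds plus 3 SD, cut at about 50% in these data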
Target sequence (Q13285 whole entry, looked up, the tested form may be a part): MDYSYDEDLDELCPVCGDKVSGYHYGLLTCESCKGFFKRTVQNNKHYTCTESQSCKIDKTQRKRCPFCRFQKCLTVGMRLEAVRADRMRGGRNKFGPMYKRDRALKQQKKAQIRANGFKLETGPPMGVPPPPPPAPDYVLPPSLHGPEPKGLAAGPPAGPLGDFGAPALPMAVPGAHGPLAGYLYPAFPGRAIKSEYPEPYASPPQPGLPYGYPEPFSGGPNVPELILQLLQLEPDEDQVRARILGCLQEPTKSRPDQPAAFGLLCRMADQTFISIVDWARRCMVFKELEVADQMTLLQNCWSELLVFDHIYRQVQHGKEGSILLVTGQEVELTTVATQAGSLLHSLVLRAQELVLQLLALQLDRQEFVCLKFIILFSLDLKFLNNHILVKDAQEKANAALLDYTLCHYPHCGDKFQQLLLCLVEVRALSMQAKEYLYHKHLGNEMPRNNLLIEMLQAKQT
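Material: CHO-K1 cells with Gal4–hSF-1 LBD chimera plus Gal4-driven luciferase / Input: 4,000 CHO-K1 cells per well / Incubation: compound exposure 20 h at 37 °C / Signal: luminescence read 15 min after SteadyLite luciferase reagent, after room-temperature equilibration / Read-out: percent activation versus DMSO / Benchmarks: DMSO negative control and −SF1 background wells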
PKA kinase inh = PKA (human) kinase inhibition | P17612 | PKA Kemptide phosphorylation, Kinase-Glo ATP luminescence | inhibition, % at 6 µM | 65,000 tested, 0.1% active | AID 524;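 active = inhibition above the screen-wide mean inhibition plus 3 SD, cut at about 21% in these data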
Large screens that a line does not name were inactive.

N#Cc1cn(-c2ccccc2)nc1-c1ccc2c(c1)OCCO2	RORA act 62, SF1 activator 55
O=S1(=O)N=C(Nc2nc3c(s2)CCCC3)c2ccccc21	RORA act 96, SF1 activator 51
Brc1ccc(-c2nc(-c3ccccc3)no2)o1	RORA act 68, SF1 activator 63
O=C(OCC(=O)c1c[nH]c2ccccc12)C1=COCCO1	RORA act 55, MT1-MMP txn act 2.1, SF1 activator 109
COc1ccc(CC(=O)Nc2cc(C)on2)cc1OC	none (no result: RORA act, ROCK2 inh, JNK3 inh, SF1 activator, PKA kinase inh)
O=C(Nc1ccccc1)NC1(C(=O)N2CCN(c3ncccn3)CC2)CCCCC1	none
c1ccc(Nc2nc3ccccc3[nH]2)nc1	RORA act 79, SF1 activator 55
CCc1nnc(NC(=O)C2COc3ccccc3O2)s1 (stereo not given)	none (no result: RORA act, ROCK2 inh, JNK3 inh, SF1 activator, PKA kinase inh)
COc1ccc(C2C(C#N)=C(N)OC(C(C)(C)C)=C2C#N)cc1OC (stereo not given)	none
CC1(C)Cc2[nH]c(=O)c(C#N)cc2CS1	none
COc1ccc(CCC(=O)Nc2ccc(-c3noc(-c4ccc(OC)c(OC)c4)n3)cc2)cc1	SF1 activator 75
O=C1C(c2ccncc2)=C(O)c2ccccc21	JNK3 inh 56
O=S(=O)(Nc1ncnc2sc3c(c12)CCC3)c1ccc(Cl)s1	none
Cc1cc2nn(-c3ccccc3)nc2cc1NC(=O)c1cccs1	RORA act 95
O=Cc1cn(-c2ccccc2)nc1-c1cc2ccccc2oc1=O	none (no result: RORA act, ROCK2 inh, JNK3 inh, SF1 activator, PKA kinase inh)
CCc1ccc2c(COC(=O)c3n[nH]c4ccccc34)cc(=O)oc2c1	JNK3 inh 21, SF1 activator 58
Cc1ccccc1NC(=O)Cn1cnc2c(oc3ccccc32)c1=O	none (no result: ROCK2 inh, JNK3 inh)
COc1ccccc1-n1cc(C(=O)NCC(=O)N2CCN(c3ccccc3)CC2)c2ccccc2c1=O	none
COc1ccc(-c2noc(-c3cccc(Cl)c3)n2)cc1OC	none (no result: ROCK2 inh, JNK3 inh)
N#Cc1cn(-c2ccccc2)nc1-c1ccco1	none (no result: RORA act, ROCK2 inh, JNK3 inh, SF1 activator, PKA kinase inh)
CC1N(O)C(C)(C)C(c2ccccc2)=[N+]1[O-] (stereo not given)	none (no result: RORA act, ROCK2 inh, JNK3 inh, SF1 activator, PKA kinase inh)
COc1cc(C(=O)N2CCN(c3ccc(C)cc3C)CC2)cc(OC)c1OC	RORA act 64 (no result: MT1-MMP txn act)
O=C(Nc1ccc2c(c1)OCCO2)c1ccc(S(=O)(=O)N2CCCCC2)cc1	none
Cc1ccccc1-n1c(C)nnc1SCC(=O)N1CC(=O)Nc2ccccc21	none
COc1ccc(N2CCN(c3ncnc4nc[nH]c34)CC2)cc1	ROCK2 inh 24
CN(Cc1cc(=O)[nH]c2ccccc12)C(=O)c1ccccc1	MT1-MMP txn act 2.2
CCOc1cc(C(=O)Nc2ccc3c(c2)OCO3)ccc1OC(F)F	none
O=C(CSc1ncnc2nc[nH]c12)N1CCOCC1	none
COc1ccc2nc(NC(=O)C3COc4ccccc4O3)sc2c1 (stereo not given)	none
O=S(=O)(NCC(c1cccnc1)N1CCN(c2ccccc2)CC1)c1cc(F)ccc1F (stereo not given)	none (no result: ROCK2 inh, JNK3 inh)
Cc1onc(-c2ccccc2)c1C(=O)N1CCN(CCc2ccccc2)CC1	none
O=C(CCCCCn1c(SCc2ccncc2)nc2ccccc2c1=O)NCc1ccco1	JNK3 inh 18
Cc1ccc(-c2noc(CSc3ccccc3)n2)cc1	none (no result: RORA act, ROCK2 inh, JNK3 inh, SF1 activator, PKA kinase inh)
COc1cc(CC(=O)Nc2ncc(C)s2)cc(OC)c1OC	JNK3 inh 42
O=c1c2c([nH]c3ccc(Br)cc13)CCCC2	none
COC(=O)[C@@H]1C[C@@]1(C)[C@@H](NC(=O)OCc1ccccc1)c1ccccc1	none (no result: RORA act, ROCK2 inh, JNK3 inh, SF1 activator, PKA kinase inh)
Cc1onc(-c2ccccc2)c1C(=O)N1CCN(C/C=C/c2ccccc2)CC1	ROCK2 inh 22
c1cnc2c(SCc3ccc(-c4nnco4)cc3)cccc2c1	SF1 activator 62
O=C1C(=C(O)c2ccccc2)C(=O)c2ccccc21	none
Cc1onc(-c2ccccc2)c1C(=O)Nc1nc(-c2cc(F)ccc2F)cs1	SF1 activator 54
CC(=O)OC(C(=O)NC1CCCCC1)c1cccc(C)c1 (stereo not given)	none (no result: RORA act, ROCK2 inh, JNK3 inh, SF1 activator, PKA kinase inh)
CCCn1c(C)cc(C(=O)CN2C(=O)c3ccccc3C2=O)c1C	RORA act 55, SF1 activator 65
O=C(Nc1ccc(F)cc1)c1ccccc1	none (no result: RORA act, ROCK2 inh, JNK3 inh, SF1 activator, PKA kinase inh)
COc1cccc2cc(-c3cn4cccc(C)c4n3)c(=O)oc12	SF1 activator 53

Screening results: PubChem, several laboratories
